≈ marks a conversion by molar mass, not a printed value.
Columns and labels:
[1] = Chemical hydrolysis stability study at 40-70 °C with Arrhenius extrapolation; type: physicochemical; settings: for extrapolated pseudo-first-order rate constant (kobsd) for hydrolysis: extrapolated from Arrhenius plot; for pseudo-first-order rate constant (kobsd) of hydrolysis: pH 7.4; for half-life: pH 7.4, calculated half-life (t1/2) of hydrolysis
In short: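 Test compound dissolved in Sodium Chloride Injection USP at 20.0 mg/100 mL ("high") or 3.00 mg/100 mL ("low"). Flame-sealed in sterilized ampules and held at 70, 60, 50 or 40 °C, sampled at intervals over hours (70, 60 °C) or days (50, 40 °C). Analysed by HPLC. Ea came from an Arrhenius plot, which was extrapolated to give kobsd, t1/2 and t90 at 25 and 4 °C.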

[2] = system: HT-29 human colon adenocarcinoma cell line; assay: Efficacy study in a mouse model of human colon adenocarcinoma; type: in vivo, female athymic nude mice; settings: for test-article related deaths: 0.9 mg/kg IP, ten mice
In short: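 Female athymic nude mice aged 7–9 weeks, acclimated ≥7 days. Implanted s.c. in the right flank with 1.74 × 10^6 mycoplasma-negative HT-29 cells in 50% Matrigel/medium. Randomized at mean 110 mm3, 10 per group. Dosed IP in USP saline (0.2 mL) by group-mean body weight, daily or intermittently, for 28 days. Caliper volume (L × W²/2) measured ≥twice weekly, plus necropsy tumor weight, survival, body weight and clinical signs.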

[3] = system: A2780 human ovarian cancer cell line; assay: Efficacy study in a mouse model of human ovarian cancer; type: in vivo, female athymic nude mice
In short: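 A2780 cells (RPMI 1640/10% FBS, mycoplasma-negative) implanted s.c. at 2.5 × 10^6 in 50% Matrigel into female athymic nude mice aged 7–9 weeks. Randomized at mean 188 mm3, 10 per group. Daily IP or oral-gavage doses of 0.1–1.2 mg/kg in USP saline for 30 days. Controls were vehicle and carboplatin 60 mg/kg twice weekly. Tumor volume (L × W²/2), survival and clinical signs tracked.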

[4] = system: alkaline phosphatase from bovine intestinal mucosa; settings: no enzyme; cited from earlier work
[5] = Aqueous solubility determination; type: physicochemical; settings: pH 7.4
In short: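 About 5 mg excess solid in Tris buffer pH 7.4, in triplicate. Sonicated, vortexed, then shaken at 100 shakes/min at 25 °C for 24 h. Solid removed by centrifugation and filtration; filtrate diluted. Quantified by HPLC on a C18 column with photodiode-array detection, using an acetonitrile (10–70%)/10 mM sodium phosphate pH 7 gradient over 20 min.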

[6] = clinical trials, patients; cited from earlier work

Compound: CC(C)[C@]12O[C@H]1[C@@H]1O[C@]13[C@]1(O[C@H]1C[C@H]1C4=C(CC[C@@]13C)C(=O)OC4)[C@@H]2OCOP(=O)([O-])[O-].[Na+].[Na+] [Compound 4, Sodium (((5bS,6aS,7aR,8R,8aS,9aS,9bS,10aS,10bS)-8a-Isopropyl-10b-methyl-3-oxo-1,2,3,5,5b,6,6a,8,8a,9a,9b,10b-dodecahydrotris(oxireno)[2′,3′:4b,5;2″,3″:6,7;2‴,3‴:8a,9]phenanthro[1,2-c]furan-8-yl)oxy)methyl Phosphate]
- extrapolated pseudo-first-order rate constant (kobsd) for hydrolysis ([1]; 4 °C): 6.5 × 10^–6 h^–1
- extrapolated pseudo-first-order rate constant (kobsd) for hydrolysis ([1]; 25 °C): 8.6 × 10^–5 h^–1
- pseudo-first-order rate constant (kobsd) of hydrolysis ([1]; 40 °C): 0.000494 h^–1
- pseudo-first-order rate constant (kobsd) of hydrolysis ([1]; 50 °C): 0.001052 h^–1
- pseudo-first-order rate constant (kobsd) of hydrolysis ([1]; 60 °C): 0.002482 h^–1
- pseudo-first-order rate constant (kobsd) of hydrolysis ([1]; 70 °C): 0.008659 h^–1
- activation energy (Ea) of hydrolysis ([1]; from Arrhenius plot, pH 7.4, 40-70 °C): 63.4 kJ/mol
- half-life ([1]; 4 °C): 4460 days
- half-life ([1]; 25 °C): 336 days
- mice that survived until the end of the study ([2]; 0.9 mg/kg IP daily for 2 weeks followed by 3×/week): 9/10
- mice that survived until the end of the study ([2]; 0.9 mg/kg IP daily for 4 weeks): 7/10
- tumor status of all mice surviving until the end of the study ([2]; 0.9 mg/kg IP daily for 4 weeks or daily for 2 weeks followed by 3×/week): tumor free
- effect on xenograft tumors, intermittent regimens ([2]; 0.9 mg/kg IP less frequently than daily or with a break from daily dosing): effective
- test-article related deaths ([2]; QD for 2 weeks group): 1
- test-article related deaths ([2]; QD for 2 weeks then 3×/week group): 1
- test-article related deaths ([2]; QD for 4 weeks group): 3
- tolerability ([2]; IP, 0.1-0.9 mg/kg, all regimens): generally well tolerated
- effect on xenograft tumors ([2]; administered daily IP, dose levels from 0.3 to 0.9 mg/kg, 28 days): effective in reducing or eliminating xenograft tumors
- efficacy and tolerability ([3]; intraperitoneal injection, daily doses of 0.6 or 0.9 mg/kg (data not shown)): effective and well tolerated
- efficacy ([3]; oral gavage, daily doses of 0.6 or 0.9 mg/kg, slightly higher rates of morbidity and mortality): effective
- stability in a similar assay in the absence of alkaline phosphatase [4]: stable for 1 h
- solubility enhancement by prodrug formation versus triptolide [5]: 3600 times

Compound: CC(C)[C@]12O[C@H]1[C@@H]1O[C@]13[C@]1(O[C@H]1C[C@H]1C4=C(CC[C@@]13C)C(=O)OC4)[C@@H]2OC(=O)CCC(=O)O [omtriptolide, triptolide succinate]
- cleavage of the prodrug moiety [6]: slow and incomplete

Compound: CC(C)[C@]12O[C@H]1[C@@H]1O[C@]13[C@]1(O[C@H]1C[C@H]1C4=C(CC[C@@]13C)C(=O)OC4)[C@@H]2O [triptolide, Triptolide, reference compound]
- solubility at 24 h ([5]; Tris buffer): 17 µg/mL (≈ 47.2 µM)

From PMC4678411 (Journal of Medicinal Chemistry, 2015)
